In ChEMBL document CHEMBL1158557, “In vitro TRPV1 activity of piperine derived amides” (Bioorg Med Chem, 2010):
The source made the active and inactive calls. The calls are words filed in the database; no cut-off is given here.

Legend:
[1] = biological target: T1, Transient receptor potential cation channel subfamily V member 1 (Homo sapiens, UniProt Q8NER1); experiment: Antagonist activity at human TRPV1 expressed in tetracycline-stimulated HEK293 cells assessed as inhibition of capsaicin-induced intracellular calcium levels by fluorimetric assay relative to control; type: functional, cell-based
[2] = biological target: T1, Transient receptor potential cation channel subfamily V member 1; experiment: Antagonist activity at human TRPV1 expressed in tetracycline-stimulated HEK293 cells assessed as inhibition of capsaicin-induced intracellular calcium levels by fluorimetric assay; type: functional, cell-based
[3] = biological target: T1, Transient receptor potential cation channel subfamily V member 1; experiment: Agonist activity at human TRPV1 expressed in tetracycline-stimulated HEK293 cells assessed as increase in intracellular calcium levels by fluorimetric assay relative to control; type: functional, cell-based
Summary of the method: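 Tetracycline induction (0.1 µg/mL, 16–24 h) of HEK T-REx hTRPV1 cells, then Fluo-4/AM loading (1 µM, with probenecid 2 mM, 1 h, 37 °C) and a 30 min rest in HEPES buffer pH 7.4. Screening at 100 µM, then full concentration–response for compounds above 50%. Ex 488/em 520 nm, 22–24 °C, triplicate wells.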

[4] = biological target: T1, Transient receptor potential cation channel subfamily V member 1; experiment: Agonist activity at human TRPV1 expressed in tetracycline-stimulated HEK293 cells assessed as increase in intracellular calcium levels by fluorimetric assay; type: functional, cell-based
[5] = biological target: T1, Transient receptor potential cation channel subfamily V member 1; experiment: Agonist activity at human TRPV1 expressed in HEK293 cells assessed as increase in intracellular calcium levels by fluorimetric assay without tetracycline-stimulation; type: functional, cell-based
Summary of the method: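 Non-induced HEK T-REx hTRPV1 cells (no tetracycline) loaded with Fluo-4/AM 1 µM plus probenecid 2 mM for 1 h at 37 °C, then equilibrated 30 min in HEPES buffer pH 7.4. Compounds at 100 µM (10 µM where solubility poor), DMSO ≤0.1%. Fluorescence read at 488/520 nm, 22–24 °C, triplicate wells. Response given as % of 1 µM ionomycin; n = 4–6.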

[6] = biological target: T1, Transient receptor potential cation channel subfamily V member 1; experiment: Displacement of [3H]resiniferatoxin from human TRPV1

T1 sequence (Q8NER1 whole entry): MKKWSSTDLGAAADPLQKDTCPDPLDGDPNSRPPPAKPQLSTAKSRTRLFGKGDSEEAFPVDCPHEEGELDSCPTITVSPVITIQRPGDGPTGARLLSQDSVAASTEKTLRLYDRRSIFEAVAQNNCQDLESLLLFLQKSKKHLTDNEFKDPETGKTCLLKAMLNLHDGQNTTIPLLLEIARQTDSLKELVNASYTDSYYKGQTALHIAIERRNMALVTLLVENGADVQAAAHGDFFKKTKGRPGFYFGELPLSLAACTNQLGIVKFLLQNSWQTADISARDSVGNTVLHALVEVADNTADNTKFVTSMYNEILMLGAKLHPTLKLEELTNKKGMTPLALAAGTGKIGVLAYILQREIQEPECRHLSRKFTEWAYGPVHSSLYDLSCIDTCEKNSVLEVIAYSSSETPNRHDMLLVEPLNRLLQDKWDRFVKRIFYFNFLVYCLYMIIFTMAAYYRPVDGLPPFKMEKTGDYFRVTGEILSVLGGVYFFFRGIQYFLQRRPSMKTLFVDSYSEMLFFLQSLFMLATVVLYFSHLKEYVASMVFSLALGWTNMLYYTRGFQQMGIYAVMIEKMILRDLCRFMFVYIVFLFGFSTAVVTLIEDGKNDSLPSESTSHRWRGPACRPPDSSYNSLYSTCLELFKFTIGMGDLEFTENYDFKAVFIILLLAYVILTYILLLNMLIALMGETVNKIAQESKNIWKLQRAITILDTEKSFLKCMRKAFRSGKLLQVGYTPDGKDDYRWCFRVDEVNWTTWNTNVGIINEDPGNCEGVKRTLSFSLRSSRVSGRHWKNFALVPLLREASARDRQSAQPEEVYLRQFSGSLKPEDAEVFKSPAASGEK

Row | Compound | Emax [1] [%] | EC50 [2] [nM] | Emax [3] [%] | EC50 [4] [nM] | Activity [5] | Activity [6]
1 | COc1cc(/C=C/C(=O)NCC(C)C)ccc1O | 94 | 6.31 | – | – | – | –
2 | O=C(/C=C/C=C/c1ccc2c(c1)OCO2)N1CCOCC1 | – | – | 93 | 2510 | inactive | –
3 | O=C(/C=C/C=C/c1ccc2c(c1)OCO2)Nc1ccc(Cl)cc1 | 94 | 10 | – | – | – | –
4 | COc1cc(/C=C/C(=O)N2CCOCC2)ccc1O | 92 | 2.51 | – | – | – | –
5 | COc1cc(CNC(=O)CCCC/C=C/C(C)C)ccc1O | – | – | 97 | – | – | –
6 | CC(C)CNC(=O)/C=C/C=C/c1ccc2c(c1)OCO2 [PIPERLONGUMININE] | 94 | 6.31 | – | – | – | –
7 | O=C(/C=C/CCc1ccc2c(c1)OCO2)N1CCCCC1 [PIPERANINE] | – | – | 88 | 3980 | inactive | –
8 | O=C(/C=C/c1ccc2c(c1)OCO2)N1CCCCC1 [ILEPCIMIDE] | – | – | 66 | 20000 | inactive | –
9 | O=C(/C=C/C=C/c1ccc2c(c1)OCO2)N1CCCCC1 [PIPERINE] | – | – | 91 | 3160 | inactive | inactive
10 | COc1cc(/C=C/C(=O)N2CCSCC2)ccc1O | 93 | 2.51 | – | – | – | –
11 | COc1cc(/C=C/C(=O)N2CCCCC2)ccc1O | 93 | 2 | – | – | – | –
12 | Oc1cc2c(cc1O)CN(C(=S)NCCc1ccc(Cl)cc1)CCC2 [CAPSAZEPINE] | 92 | 2510 | – | – | – | –
13 | O=C(CCCCc1ccc2c(c1)OCO2)N1CCCCC1 [TETRAHYDROPIPERINE] | – | – | 90 | 6310 | inactive | –
